Reference: ChEMBL document CHEMBL1121660, “Haloacetamido analogues of 2-amino-2-deoxy-D-mannose. Syntheses and effects on tumor-bearing mice” (J Med Chem, 1981)

What was measured:
L1210 [1] = test: Compound was tested for concentration that inhibited thymidine incorporation in vitro by 50%; type: functional, cell-based, Mus musculus
How it was run: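 Ascites L1210 cells from DBA/2 passage hosts (harvested 5 days after ip implant of 10⁶ cells), washed in 0.85% NaCl and suspended at 2 × 10⁷/mL in RPMI-1640. Exposed 1 h at 37 °C in RPMI-1640 with 10% FBS; tetra-O-acetates added from ethanol solution, free sugars dissolved directly in medium. Cells washed and plated, then pulsed with [³H]thymidine (1.0 μCi/well) for 15 h. TCA-washed cells counted by scintillation. Ethanol-matched controls. IC50 reported as mean ± SE (≥3 determinations) or range (2).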

Mus musculus [2] = test: In vivo chemotherapy of Ehrlich tumor in B6D2F1 mice at a dose of 0.12 (mmol/kg)/day expressed as number days after tumor challenge; type: functional
Mus musculus [3] = test: In vivo chemotherapy of Ehrlich tumor in B6D2F1 mice at a dose of 0.42 (mmol/kg)/day was expressed as number of survivors on 60-day/number of treated; 0/5; type: functional
[4] = Compound was tested for lethal dose administered in single dose intraperitoneally that killed 50% of the animals; type: ADME, organism-based; details: mouse, in vivo, ip
Mus musculus [5] = test: In vivo chemotherapy of Ehrlich tumor in B6D2F1 mice at a dose of 0.71 (mmol/kg)/day was expressed as number of survivors on 60-day/number of treated; 8/8; type: functional
Mus musculus [6] = test: In vivo chemotherapy of Ehrlich tumor in B6D2F1 mice at a dose of 0.35 (mmol/kg)/day expressed as number days after tumor challenge; type: functional
Mus musculus [7] = test: In vivo chemotherapy of Ehrlich tumor in B6D2F1 mice at a dose of 0.71 (mmol/kg)/day was expressed as number of survivors on 60-day/number of treated; 4/8; type: functional
Mus musculus [8] = test: In vivo chemotherapy of Ehrlich tumor in B6D2F1 mice at a dose of 0.71 (mmol/kg)/day was expressed as number of survivors on 60-day/number of treated; 1/8; type: functional
L1210 [9] = test: Percent of control (thymidine incorporation in vitro) at 2.5 mM in L1210 leukemia cells in vitro of B6D2F1 mice; type: functional, Mus musculus
Mus musculus [10] = test: In vivo chemotherapy of Ehrlich tumor in B6D2F1 mice at a dose of 3.2 (mmol/kg)/day expressed as number days after tumor challenge; type: functional
Mus musculus [11] = test: In vivo chemotherapy of Ehrlich tumor in B6D2F1 mice at a dose of 2.5 (mmol/kg)/day was expressed as number of survivors on 60-day/number of treated; 3/8; type: functional
Mus musculus [12] = test: In vivo chemotherapy of Ehrlich tumor in B6D2F1 mice at a dose of 2.5 (mmol/kg)/day was expressed as number of survivors on 60-day/number of treated; 5/8; type: functional
Mus musculus [13] = test: In vivo chemotherapy of Ehrlich tumor in B6D2F1 mice at a dose of 3.2 (mmol/kg)/day was expressed as number of survivors on 60-day/number of treated;2/4; type: functional
Mus musculus [14] = test: In vivo chemotherapy of Ehrlich tumor in B6D2F1 mice at a dose of 0.13 (mmol/kg)/day expressed as number days after tumor challenge; type: functional
Mus musculus [15] = test: In vivo chemotherapy of Ehrlich tumor in B6D2F1 mice at a dose of […] (mmol/kg)/day expressed as number days after tumor challenge; type: functional
Mus musculus [16] = test: In vivo chemotherapy of Ehrlich tumor in B6D2F1 mice at a dose of 0.22 (mmol/kg)/day was expressed as number of survivors on 60-day/number of treated; 4/4
Mus musculus [17] = test: In vivo chemotherapy of Ehrlich tumor in B6D2F1 mice at a dose of 0.22 (mmol/kg)/day expressed as number days after tumor challenge; type: functional
Mus musculus [18] = test: In vivo chemotherapy of Ehrlich tumor in B6D2F1 mice at a dose of 0.19 (mmol/kg)/day expressed as 60-day survivors (number of survivors/number of treated); 1/8; type: functional
Mus musculus [19] = test: In vivo chemotherapy of Ehrlich tumor in B6D2F1 mice at a dose of 0.13 (mmol/kg)/day was expressed as number of survivors on 60-day/number of treated; 3/8; type: functional
Mus musculus [20] = test: In vivo chemotherapy of Ehrlich tumor in B6D2F1 mice at a dose of 0.19 (mmol/kg)/day was expressed as number of survivors on 60-day/number of treated; 1/8; type: functional
Mus musculus [21] = test: In vivo chemotherapy of Ehrlich tumor in B6D2F1 mice at a dose of 3.7 (mmol/kg)/day expressed as number days after tumor challenge; type: functional
Mus musculus [22] = test: In vivo chemotherapy of Ehrlich tumor in B6D2F1 mice at a dose of 3.7 (mmol/kg)/day was expressed as number of survivors on 60-day/number of treated; 1/5; type: functional
Mus musculus [23] = test: In vivo chemotherapy of Ehrlich tumor in B6D2F1 mice at a dose of 0.42 (mmol/kg)/day was expressed as number of survivors on 60-day/number of treated;0/8; type: functional
Mus musculus [24] = test: In vivo chemotherapy of Ehrlich tumor in B6D2F1 mice at a dose of 0.42 (mmol/kg)/day expressed as number days after tumor challenge; type: functional

CC(=O)OCC1OC(OC(C)=O)C(NC(=O)CCl)C(OC(C)=O)C1OC(C)=O (stereo in doubt; form 2)
IC50 (L1210 [1]; l1210): 425 µM

CC(=O)OCC1OC(OC(C)=O)C(NC(=O)CF)C(OC(C)=O)C1OC(C)=O (stereo in doubt; form 3)
Days (Mus musculus [2]): 1
Survivors (Mus musculus [3]): 0

CC(=O)OCC1OC(OC(C)=O)C(NC(=O)CCl)C(OC(C)=O)C1OC(C)=O (stereo in doubt; form 3)
LD50 [4]: 1600 µmol/kg
Survivors (Mus musculus [5]): 8
IC50 (L1210 [1]; l1210): 143 µM
Days (Mus musculus [6]): 3
Survivors (Mus musculus [7]): 4
Survivors (Mus musculus [8]): 1

O=C(CCl)NC1C(O)OC(CO)C(O)C1O (stereo in doubt; form 1)
Thymidine incorporation (% of control) (L1210 [9]): 51%

O=C(CCl)NC1C(O)OC(CO)C(O)C1O (stereo in doubt; form 3)
Thymidine incorporation (% of control) (L1210 [9]): 97%

CC(=O)OCC1OC(OC(C)=O)C(NC(=O)CCl)C(OC(C)=O)C1OC(C)=O (stereo in doubt; form 1)
IC50 (L1210 [1]; l1210): 220 µM

O=C(CBr)NC1C(O)OC(CO)C(O)C1O (stereo in doubt; form 3)
Thymidine incorporation (% of control) (L1210 [9]): 95%

CC(=O)OCC1OC(OC(C)=O)C(NC(=O)CF)C(OC(C)=O)C1OC(C)=O (stereo in doubt; form 2)
IC50 (L1210 [1]; Mus musculus, L1210): > 1000 µM

O=C(CBr)NC1C(O)OC(CO)C(O)C1O (stereo in doubt; form 1)
LD50 [4]: > 3200 µmol/kg
Days (Mus musculus [10]): 4
Survivors (Mus musculus [11]): 3
Survivors (Mus musculus [12]): 5
Survivors (Mus musculus [13]): 2
Thymidine incorporation (% of control) (L1210 [9]): 79%

CC(=O)OCC1OC(OC(C)=O)C(NC(=O)CBr)C(OC(C)=O)C1OC(C)=O (stereo in doubt; form 3)
Days (Mus musculus [14]): 1
Days (Mus musculus [15]): 3
Survivors (Mus musculus [16]): 4
Days (Mus musculus [17]): 1
IC50 (L1210 [1]; Mus musculus, L1210): 9.4 µM
Survivors (Mus musculus [18]): 1
Survivors (Mus musculus [19]): 3
Survivors (Mus musculus [20]): 1

O=C(CCl)NC1C(O)OC(CO)C(O)C1O (stereo in doubt; form 2)
Days (Mus musculus [21]): 4
Survivors (Mus musculus [22]): 1

O=C(CBr)NC1C(O)OC(CO)C(O)C1O (stereo in doubt; form 2)
Thymidine incorporation (% of control) (L1210 [9]): 68%

O=C(CF)NC1C(O)OC(CO)C(O)C1O (stereo in doubt; form 1)
Survivors (Mus musculus [23]): 0
Days (Mus musculus [24]): 2
Thymidine incorporation (% of control) (L1210 [9]): 93%

CC(=O)OCC1OC(OC(C)=O)C(NC(=O)CBr)C(OC(C)=O)C1OC(C)=O (stereo in doubt; form 2)
IC50 (L1210 [1]; l1210): 6.5 µM

CC(=O)OCC1OC(OC(C)=O)C(NC(=O)CBr)C(OC(C)=O)C1OC(C)=O (stereo in doubt; form 1)
LD50 [4]: 240 µmol/kg
